Measurements collected from several papers.
Protocols differ between the studies behind these lines.
Effect on: thermal stability
Technique: DSF
SIRT2: NAD-dependent protein deacetylase sirtuin-2 (SIRT2, Homo sapiens, UniProt Q8IXJ6)
GAK: Cyclin-G-associated kinase (GAK, Homo sapiens, UniProt O14976)
DCLK1: Serine/threonine-protein kinase DCLK1 (DCLK1, Homo sapiens, UniProt O15075)
lecA: PA-I galactophilic lectin (lecA, Pseudomonas aeruginosa, UniProt Q05097)

Compound | target | tested at | ΔTm [°C]
Cc1cc(C)nc(SCC(=O)Nc2ncc(Cc3cccc(OCc4cn(Cc5ccccc5C)nn4)c3)s2)n1 | SIRT2 | 25 µM | 4.26
FC(F)(F)c1ccc2nccc(Nc3ccc(Cl)cc3)c2c1 | GAK | 10 µM | 4.3
CCN1CCC2(CC1)NC(=O)c1c(c3ccc(Cl)c(Cl)c3n1C)C2C#N (racemic) | DCLK1 | 10 µM | 0.1
COc1ccccc1Nc1ccnc2ccc(C(F)(F)F)cc12 | GAK | 10 µM | 3
CCC1(CC)NC(=O)c2c(c3ccc(Cl)c(Cl)c3n2C)C1C#N (centres unmarked) | DCLK1 | 10 µM | 0
CC(C)(C)c1ccc(O)c(O)c1 | lecA | 4 mM | -15.4
Cc1cc(C)nc(SCC(=O)Nc2ncc(Cc3cccc(OCc4cn(Cc5ccc(OCCN6CCOCC6)cc5)nn4)c3)s2)n1 | SIRT2 | 25 µM | 6.63
Fc1cc(Nc2ccnc3ccc(C(F)(F)F)cc23)cc(F)c1F | GAK | 10 µM | 3.7
CCCCCCCC(=O)Nc1ncc(Cc2cccc(OCc3cn(CCOC)nn3)c2)s1 | SIRT2 | 25 µM | 4.28
N#Cc1cccc(O)c1O | lecA | 4 mM | 1.8
Cn1c2c(Cl)c(Cl)ccc2c2cn[nH]c(=O)c21 | DCLK1 | 10 µM | -0.2
